Hits are enriched below; roughly 2.5% of the tested compounds scored in any of these assays.
SENP8 block-1: blocks the human protease SENP8 | Q96LD8 | purified SENP8, Z-RLRGG-aminoluciferin cleavage, luminescence | inhibition, % at 10 µM | actives 1.2% (n = 330,000) | AID 2540; in the data active = inhibition above about 50%
SENP1 inh: inhibitors of human SENP1 SUMO protease catalytic domain | recombinant SENP1 catalytic domain, CyPet-SUMO1-YPet FRET cleavage | inhibition, % at 10 µM | actives 0.21% (n = 360,000);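 active = inhibition at least 30% at 10 µM, raw YFP signal under a set limit, fluorescence ratio 0.5 to 1.5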;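 note: 0% = enzyme with DMSO and 100% = no enzyme wells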
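Compound: 10 µM single point, 0.5% DMSO; Test system: hSENP1 catalytic domain, recombinant; Timing: 50 min reaction at room temperature; Technique: FRET, CFP and YFP emission; Control set: no-enzyme wells low, DMSO-plus-enzyme wells high control.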
SENP6 block: SENP6 protease inhibition | Recombinant SENP6 catalytic domain, aminoluciferin luminescence | AID 2599 | actives 1.8% (n = 330,000) | inhibition, % at 10 µM;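 active = inhibition above about 50% at the single tested dose, limit read from the data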;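 note: plate controls were DMSO wells with enzyme for no effect and DMSO wells lacking enzyme for full effect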
Target sequence (Q9GZR1 628-1112 limits assumed): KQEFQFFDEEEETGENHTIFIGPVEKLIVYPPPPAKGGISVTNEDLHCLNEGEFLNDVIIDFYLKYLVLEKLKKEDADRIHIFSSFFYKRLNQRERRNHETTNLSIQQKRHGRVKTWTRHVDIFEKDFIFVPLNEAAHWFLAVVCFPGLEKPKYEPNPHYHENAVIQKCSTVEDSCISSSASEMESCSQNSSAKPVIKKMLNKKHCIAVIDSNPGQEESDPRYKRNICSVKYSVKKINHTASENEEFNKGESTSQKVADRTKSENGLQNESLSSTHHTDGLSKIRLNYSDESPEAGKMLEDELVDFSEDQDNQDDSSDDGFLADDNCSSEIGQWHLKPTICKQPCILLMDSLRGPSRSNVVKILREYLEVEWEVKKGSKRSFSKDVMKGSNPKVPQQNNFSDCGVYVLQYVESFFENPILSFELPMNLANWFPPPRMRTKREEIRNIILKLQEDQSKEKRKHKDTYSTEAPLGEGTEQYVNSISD
SENP8 block-2: blocks human SENP8 cleavage of Nedd8 substrate | recombinant SENP8, Nedd8 substrate fluorescence | inhibition, % at 20 µM | actives 0.64% (n = 360,000) | AID 602440; in the data active = inhibition mostly above about 40%, no sharp cut-off; inactive = mostly below about 27%
SENP7 inh: inhibitors of human SENP7 protease; Q9BQF6; actives 1.5% (n = 330,000); recombinant SENP7, Z-RLRGG-aminoluciferin luminescence, 40 min; AID 434973; inhibition, % at 5 µM;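 active = inhibition above about 50% at the single test dose, limit read from the data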;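 note: plate controls were DMSO with enzyme for no effect and no enzyme buffer wells for full effect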
SENP8 inh conf: confirmation of human SENP8 protease inhibitors. shares compounds with SENP8 block-2. actives 15% (n = 1,400). inhibition, % at 25 µM. purified SENP8, Nedd8-AMC/pro-Nedd8 cleavage fluorescence, 30 min. AID 624319; in the data active = inhibition mostly above about 39%, no sharp cut-off; inactive = mostly below about 34%
The depositor's hits bear a star; x = no result shown.

SMILES	SENP8 block-1	SENP1 inh	SENP6 block	SENP8 block-2	SENP7 inh	SENP8 inh conf
COC(=O)[C@]12CCCCC=C1N(Cc1ccc(Cl)cc1Cl)C(=O)[C@H](CC(=O)NCCC(C)C)C2	x	1.3	x	12.2	x	x
NC(N)=N/N=C/c1cc([N+](=O)[O-])ccc1O	-4.7	1.5	-10.2	26.9	-5.9	x
CCOc1cc(/C=C2/C(=O)N(c3ccccc3)N=C2C)ccc1OC(=O)c1cccs1	-6.5	2.6	19.8	38.1	18.4	x
O=C1CCCC2=C1C1(O)C(=O)c3ccccc3C1(O)O2 (stereo not given)	11.8	1.6	21.5	51.4*	27.8	89.5*
CC(Nc1ccc(Br)cc1)C(=O)N/N=C/c1ccccc1OCc1ccccc1 (stereo not given)	-12.8	5.3	-2.5	46.5*	-6.5	22.0
O=[N+]([O-])c1ccc(-[n+]2ccc3ccccc3c2)c([N+](=O)[O-])c1	22.3	3.3	40.6	46.2*	0.2	35.1
CC1(C)C[C@H]2C3=CCC4[C@@]5(C)CC[C@H](O)[C@](C)(CO)C5CC[C@@]4(C)[C@]3(C)CC[C@@]2(C)[C@H](O)[C@@H]1O (stereo not given in full)	-13.7	3.4	-26.5	40.4*	-5.6	4.5
O=C1CC[C@@H](C(=O)N2CSC[C@@H]2C(=O)Nc2cccc(C(F)(F)F)c2)N1	x	2.4	x	14.9	x	x
Cc1ccc(S(=O)(=O)N[C@H](C(=O)N2CCC(C(=O)N[C@H](C(=O)O)c3ccccc3)CC2)C(C)C)cc1	-5.9	1.7	-6.9	47.7*	6.8	11.0
O=C(COC(=O)c1cc(Cl)ccc1Cl)Nc1ccc2[nH]c(=O)[nH]c2c1	-12.5	-16.4	-14.8	-79.5	16.2	x
COc1cc(OC)c(NC(=O)N2CCOCC2)cc1Cl	1.6	1.0	14.7	11.9	-7.4	x
Cc1ccc(Nc2nc(CSc3n[nH]c(N)n3)cs2)cc1	-10.5	-0.2	-25.1	17.4	-8.2	x
COc1cccc2c1nc(C)c1cc(C)oc12	-10.7	-0.1	-19.1	-12.9	-22.0	x
O=C1CC(=Nc2ccc([N+](=O)[O-])cc2)NN1c1c(Cl)cc(Cl)cc1Cl	x	2.8	x	95.3*	x	71.4*
CC(=O)Nc1ccc(S(=O)(=O)NCc2nc(-c3ccccc3C)no2)cc1	-2.4	-0.5	-25.2	-2.6	0.2	x
O=C(NC(CSSCC(NC(=O)c1ccccc1)C(=O)O)C(=O)O)c1ccccc1 (stereo not given)	-11.9	3.4	-13.8	62.7*	9.2	11.2
COc1ccc(Nc2nc(NN)nc(C)c2[N+](=O)[O-])cc1	1.1	3.7	-4.9	60.1*	6.1	14.3
Cc1ccc(CN2CC(N3CC=CC3)CS2(=O)=O)cc1 (stereo not given)	x	2.7	x	48.1*	x	26.0
CS(=O)(=O)N1CCN(c2ccc([N+](=O)[O-])c(NCc3ccccc3)c2)CC1	-8.7	0.0	-4.2	44.7*	-13.0	22.7
CCOc1cccc(C(=O)Nc2cccc(C(C)=O)c2)c1	-14.3	0.5	-8.6	13.0	-7.1	x
CC1=NN(c2ccccc2)C(=O)C1N=Nc1cccc(O)c1 (stereo not given)	4.0	1.0	5.3	27.3	-4.0	x
COC(=O)N1C(=O)[C@](c2ccsc2)(C(C)C)N1C(=O)OC	-10.8	0.9	-22.3	-0.3	5.6	x
CCN(CC)S(=O)(=O)c1ccc(N2CCOCC2)c(NC(=O)C(=O)c2c(-c3ccccc3)cc3ccccn23)c1	3.3	8.3	7.4	75.0*	6.4	20.6
CN(C)S(=O)(=O)c1cccc(NC(=O)c2ccc(NS(=O)(=O)c3cccs3)cc2)c1	2.8	2.4	-4.1	18.8	-5.9	x
CC[C@H]1C(=O)[C@@H](Cc2ccccc2)[C@@H]2CCN3C(=O)CCC[C@H]1[C@H]23	x	2.0	x	15.3	x	x
SMILES	SENP8 block-1	SENP1 inh	SENP6 block	SENP8 block-2	SENP7 inh	SENP8 inh conf
COc1cc(NC(C)=O)c2ncccc2c1[N+](=O)[O-]	-12.4	-0.2	-0.7	47.7*	1.7	8.0
CC(=O)C1=C(C)NC(C)=C(C(C)=O)C1c1ccccc1	10.8	2.4	2.0	41.2*	-0.4	11.3
c1cncc(-c2csc(-c3cccnc3)n2)c1	-11.0	-1.6	-31.8	14.5	-11.4	x
CNC(=O)[C@@H]1CCC(=O)N1	-9.7	2.2	-13.6	25.5	-12.4	x
CC(=O)N1CCN(C(=O)CCC(=O)O)CC1	-0.8	4.3	-23.5	54.2*	10.7	23.0
CC(=O)NC(=S)Nc1ccc(NC(=O)c2cccnc2Cl)cc1	-4.0	0.9	-22.5	14.8	-14.7	x
COCCNC(=O)CN(c1cc(Cl)ccc1OC)S(=O)(=O)c1ccc(C)c([N+](=O)[O-])c1	-2.7	3.6	7.8	0.5	-5.3	x
Nc1nc(NCCOCCO)nc(NC2CCCCC2)c1[N+](=O)[O-]	-1.5	-1.5	-0.5	46.6*	-0.4	-1.4
O=C(Nc1ccc(NC(=O)c2cc3ccccc3o2)cc1)c1ccco1	-8.0	-0.7	-13.9	-34.3	-3.9	x
O=c1cc(-c2ccc(Cl)cc2)[nH][nH]1	-1.8	-1.5	11.4	43.1*	7.3	33.4
Cc1nc2ccc(NC(=O)c3cc([N+](=O)[O-])cc([N+](=O)[O-])c3Cl)cc2s1	x	2.6	x	40.8*	x	25.9
CCc1cccc2c1Sc1ccccc1CC2N1CCNCC1 (stereo not given)	-11.3	2.6	-36.3	44.5*	12.2	14.2
Cc1ccc(S(=O)(=O)NCC(=O)N(CC(=O)NCC2CCCO2)Cc2ccccc2Cl)cc1 (stereo not given)	2.5	-0.4	5.4	6.7	2.4	x
Cc1nc2ccccc2n1/N=C/c1ccc([N+](=O)[O-])o1	14.3	1.9	19.0	41.9*	2.3	47.2*
Cc1cnc(C(=O)OCc2nc3ccsc3c(=O)[nH]2)cn1	-6.2	-42.0	-8.9	-73.2	-5.7	x
O=c1ccc(Br)c[nH]1	10.5	1.5	11.4	42.0*	14.1	22.2
O=[N+]([O-])c1cc(Cl)ccc1NCCNS(=O)(=O)c1ccccc1	6.6	8.0	4.8	42.6*	-0.5	17.0
CC(=O)c1cccc(N=Cc2c(O)c3ccccc3oc2=O)c1	-32.0	-1.8	-40.3	-92.0	-19.3	x
CC(C)[C@H]1C(=O)Nc2ccccc2N1C(=O)N[C@@H](Cc1ccccc1)C(=O)N[C@@H](C(=O)O)c1ccccc1	1.3	0.2	-5.3	43.6*	4.5	12.0
COc1c(O)cc2c(c1O)[C@@H]1O[C@H](CO)[C@@H](O)[C@H](O)C1OC2=O (stereo not given in full)	-1.6	0.6	-8.9	43.2*	-4.8	13.3
O=[N+]([O-])c1cccc(-c2ccc(/C=N/NC(=S)Nc3cccc(F)c3)o2)c1	6.2	2.0	-17.6	52.3*	-1.5	10.5
COc1cccc2nc3cc(C)c(C)cc3nc12	94.7*	42.0	90.8*	42.2*	97.4*	78.0*
O=C(Nc1cccc(/C=C/c2nc3ccccc3c(=O)[nH]2)c1)c1ccccc1Cl	-7.9	-2.6	1.4	-104.7	37.3	x
